Consider four compounds from article PMC10194330 (Virus Research, 2022).

The test system of one data set is HCV. To be noted: ref Bost et al., 2003; cited from earlier work.
The subject of the next data set is ZIKV. To be noted: ref Sultana et al., 2018; cited from earlier work.
Data set [1] concerns BHK-21 cells. The experiment in a line: Cytotoxicity assay. The data set is classed as cell-based.
The test system of data set [2] is DENV-2. Put plainly: Post-infection plaque reduction assay. The data set is classed as cell-based, Dengue virus. To be noted: S.71 at 50 and 100 μM, POD at 0.1 μM; six days. In a few lines:
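BHK-21 cells infected with DENV-2 (MOI=1) for 2 h at 37 °C, 5% CO2, then washed with PBS. Test compound (12.5–100 µM) added in 1.5% carboxymethylcellulose medium; positive control as log dilutions 0.1–100 µM. Incubated 6 days, then plaques counted in 3 independent assays. EC50 defined as the concentration reducing viral plaques by 50%.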
In general terms: Plaque reduction counts the foci of infection that form in a cell layer.

The test system of data set [3] is DENV-2. Put plainly: Time-of-addition. It counts as cell-based, Dengue virus. The following applies: S.71 72.4 μM, POD 0.1 μM added at 6 and 12 hpi, 24 h exposure, MOI=1. The method in brief:
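BHK-21 cells infected (MOI=1, 2 h, 37 °C, 5% CO2) and washed with PBS. DMEM with 2% FBS containing test compound (72.4 µM; positive control 0.1 µM) added at 6, 12, 24 or 36 hpi, then incubated a further 24 h. Supernatant titrated by plaque assay. DMSO <0.05%. Three independent experiments, mean ± s.e.m., one-way ANOVA.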

Data set [4] relates to DENV-2. The experiment in a line: Negative-strand RNA production. It counts as cell-based, Dengue virus. To be noted: S.71 72.4 μM, POD 0.1 μM; 6 and 12 hpi.
For data set [5], the system named is BHK-21 cells. The experiment in a line: Fluorescence imaging of microtubules, MTOC and endoplasmic reticulum. The data set is classed as cell-based. The following applies: for MTOC localization/detection: BHK-21 cells, 24 h treatment. The method in brief: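 BHK-21 cells on coverslips infected (MOI=1, 2 h) or mock, then treated 24 h with test compound from 6 or 12 hpi. Fixed in 3.8% paraformaldehyde. Microtubules stained with anti-α/β-tubulin and MTOC with anti-γ-tubulin; […] used as comparator. For ER imaging, cells were transfected with pmKate2-ER plasmid and infected 24 h later. Imaged with a 60x objective.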

Data set [6] deals with DENV-2. The experiment in a line: Fluorescence imaging of dsRNA and ENV protein. The data set is classed as cell-based, Dengue virus. The following applies: treatment at 6 and 12 hpi; S.71 72.4 µM, POD 0.1 µM. In a few lines: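 BHK-21 cells on coverslips infected with DENV-2 (MOI=1, 2 h). Test compound (72.4 µM; positive control 0.1 µM) added at 6 or 12 hpi and left 24 h. Cells washed with cytoskeleton buffer, fixed in 3.8% paraformaldehyde and immunostained for ENV (4G2) and dsRNA (J2), with tubulin and Hoechst nuclei. Imaged with a 60x objective; mean fluorescence intensity quantified. Three independent triplicate experiments; unpaired t-test.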

Data set [7] relates to BHK-21 cells. The experiment in a line: Annexin V staining, size and granularity. It counts as cell-based. To be noted: infected or uninfected BHK-21 cells, 24 h. In a few lines: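 Infected and/or treated BHK-21 cells resuspended in binding buffer with annexin V, incubated 15 min at 4 °C, then diluted with binding buffer and centrifuged 5 min. Analysed by flow cytometry for annexin V, with cell size from forward scatter (FSC) and granularity from side scatter (SSC).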

For data set [8], the system named is BHK-21 cells. The experiment in a line: Cell recovery assay. It counts as cell-based. The method in brief:
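BHK-21 cells on coverslips exposed 24 h to test compound. Compound then removed, monolayers washed and cultured 3 days in DMEM with 2% FBS. Cells fixed with 3.8% paraformaldehyde and nuclei stained with Hoechst 33342. Morphology imaged by differential interference contrast with a 60x objective.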

The test system of the next data set is ER. To be noted: treatment during 2 h; ref Terasaki et al., 1986; cited from earlier work.

With `COc1cc2c(c(OC)c1OC)-c1ccc(OC)c(=O)cc1[C@@H](NC(C)=O)CC2` [colchicine], the HCV viral infection entry in the data set on HCV is “reduced”. In addition, the ZIKV viral infection result in the data set with ZIKV was “reduced”.
For the compound `CC(=O)O[C@H]1C(=O)[C@@]2(C)[C@H]([C@H](OC(=O)c3ccccc3)[C@]3(O)C[C@H](OC(=O)[C@H](O)[C@@H](NC(=O)c4ccccc4)c4ccccc4)C(C)=C1C3(C)C)[C@]1(OC(C)=O)CO[C@@H]1C[C@@H]2O` [paclitaxel], the HCV viral infection entry in the data set with HCV was “reduced”. For the same compound, the ZIKV viral infection result with ZIKV is on record as “reduced”.
In the case of `COc1cc([C@@H]2c3cc4c(cc3[C@H](O)[C@H]3COC(=O)[C@H]23)OCO4)cc(OC)c1OC` [POD, Podophyllotoxin], the “concentrations at which very toxic” value with BHK-21 cells [1] (CC50 could not be determined) was greater than 1000 nM. In the data set with BHK-21 cells [1] (below 1 µM), the “effect on cells below 1 µM” value is listed as “cytostatic”. Moreover, the “viral titer in post-infection treatment” value in the data set on DENV-2 [2] is “effective”. The “viral yield of DENV-2” value in the data set on DENV-2 [3] was “effective”. Further, the “negative-strand RNA copies” value in the data set with DENV-2 [4] is “low numbers of copies”. Also, the “effect on rough endoplasmic reticulum” value in the data set on BHK-21 cells [5] (6 hpi or 12 hpi, infected and mock cells) is reported as “ER retraction”. Besides, in the data set on BHK-21 cells [5], the MTOC localization/detection entry is “not detected”. In the data set with BHK-21 cells [5] (infected and uninfected cells treated at 6 or 12 hpi, 24 h, S.71 72.4 µM, POD 0.1 µM), the “cell morphology and microtubule distribution” value was “round morphology and fragmented microtubules”. Besides, in the data set on DENV-2 [6], the “ENV protein signal (MFI)” value is “significant decreases” and the “dsRNA signal (MFI)” value is reported as “significant decreases”. Also, in the data set on BHK-21 cells [7], the “cell granularity (SSC)” value is listed as “increase in cell granularity”, the “cell size (FSC)” value is reported as “changes in cell size were not observed” and the “phosphatidylserine exposure (annexin V)” value was “nor changes in phosphatidylserine exposure”. Moreover, the “recovery of cell morphology after treatment removal” value in the data set with BHK-21 cells [8] (24 h treatment, then nutrient-supplemented medium) is “recovered their normal morphology after three days”. For the same compound, in the data set with BHK-21 cells [8] (BHK-21 cells, 24 h), the “nuclei after 24 h treatment” value is “pyknotic and fragmented nuclei”.
As to `COC(=O)Nc1nc2ccc(C(=O)c3cccs3)cc2[nH]1` [nocodazole], the MTOC localization/detection entry in the data set with BHK-21 cells [5] is “not detected”. The HCV viral infection result with HCV was “reduced”. Moreover, the ZIKV viral infection result in the data set with ZIKV is on record as “reduced”. The “effect on ER” value with ER is on record as “ER retraction”.
